Results: ChEMBL document CHEMBL1124475, “The thieno[3,2-c]pyridine and furo[3,2-c]pyridine rings: new pharmacophores with potential antipsychotic activity” (J Med Chem, 1989)
The source made the active and inactive calls. The rule behind the calls is not given here.

Experiments:
Rattus norvegicus [1] = assay: spontaneous discharge activity of individual noradrenergic neurons in the locus coeruleus (LC) when administered intravenously in anesthetized male Sprague-Dawley rats; (excitatory); type: functional; details: iv
Rattus norvegicus [2] = assay: Blockade of Sidman-avoidance activity in rats when administered perorally; type: functional
Outline: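 Rats trained in once-daily Sidman sessions until stable; non-learners after 3 days replaced. Twelve rats dosed 30 min before session. Each rat compared with mean of its previous three drug-free days by paired t test. Testing continued to minimally effective dose; maximum usually 100 mg/kg. MED is mean over 12 animals.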

[3] = target: T1, Serotonin 1 (5-HT1) receptor (Rattus norvegicus, UniProt P28564+P30940+P19327+P28565); assay: Ability to bind at 5-hydroxytryptamine 1 receptor of rat hippocampus by displacing [3H]5-HT; type: tissue-based
Outline: (§1)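 Rat receptor radioligand displacement, five test-ligand concentrations used to calculate IC50, each assay in duplicate. Some compounds determined four times (in duplicate), with mean IC50 reported.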

[4] = target: Serotonin 2 (5-HT2) receptor (Rattus norvegicus, UniProt P30994+P08909+P14842); assay: Ability to bind at serotonin 5-hydroxytryptamine 2 receptors of rat cortex by displacing [3H]spiperone
Rattus norvegicus [5] = assay: Conditioned avoidance response (CAR) when administered perorally; type: functional; details: po
Rattus norvegicus [6] = assay: Spontaneous discharge activity of individual dopaminergic neurons in the substantia nigra (A9 DA cells) when administered intravenously at a dose of 0.1-6.3 mg/kg in anesthetized male Sprague-Dawley rats; (excitatory); type: functional; details: A9DA, iv
Rattus norvegicus [7] = assay: Blockade of apomorphine-induced stereotypy in rats when administered perorally; type: functional; details: po
Rattus norvegicus [8] = assay: Spontaneous discharge activity of individual serotonergic neurons in the dorsal raphe (DR) nucleus when administered intravenously in anesthetized male Sprague-Dawley rats; (inhibitory); type: functional; details: iv
D(2) dopamine receptor = D(2) dopamine receptor (Rattus norvegicus, UniProt P61169); assay: Ability to bind at Dopamine receptor D2 of rat corpus striatum by displacing [3H]spiperone; outline: as §1
D(2) dopamine receptor, sequence (P61169 whole entry): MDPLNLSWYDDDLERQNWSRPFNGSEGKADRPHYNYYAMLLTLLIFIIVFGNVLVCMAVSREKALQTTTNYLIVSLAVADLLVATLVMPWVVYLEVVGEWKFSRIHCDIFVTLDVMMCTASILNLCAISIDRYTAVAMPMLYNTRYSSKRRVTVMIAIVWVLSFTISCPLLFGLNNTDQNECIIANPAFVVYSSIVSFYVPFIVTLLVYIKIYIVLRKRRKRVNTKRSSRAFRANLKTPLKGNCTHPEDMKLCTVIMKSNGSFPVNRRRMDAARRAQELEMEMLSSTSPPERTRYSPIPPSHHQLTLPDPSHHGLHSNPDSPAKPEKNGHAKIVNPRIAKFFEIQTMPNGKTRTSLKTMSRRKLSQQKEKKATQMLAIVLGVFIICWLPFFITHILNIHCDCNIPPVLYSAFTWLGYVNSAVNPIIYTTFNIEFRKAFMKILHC

Rattus norvegicus [9] = assay: Induction of catalepsy in rats when administered perorally and maximum dose examined was 4 times the ED50 value established in CAR; Inactive; type: functional, organism-based
[10] = target: T2, Adrenergic receptor alpha-1 (Rattus norvegicus, UniProt P15823+P23944+P43140); assay: Ability to bind at alpha-1 adrenergic receptor by displacing [3H]WB-4101; type: protein assay; outline: as §1
T2 sequence (P15823 whole entry): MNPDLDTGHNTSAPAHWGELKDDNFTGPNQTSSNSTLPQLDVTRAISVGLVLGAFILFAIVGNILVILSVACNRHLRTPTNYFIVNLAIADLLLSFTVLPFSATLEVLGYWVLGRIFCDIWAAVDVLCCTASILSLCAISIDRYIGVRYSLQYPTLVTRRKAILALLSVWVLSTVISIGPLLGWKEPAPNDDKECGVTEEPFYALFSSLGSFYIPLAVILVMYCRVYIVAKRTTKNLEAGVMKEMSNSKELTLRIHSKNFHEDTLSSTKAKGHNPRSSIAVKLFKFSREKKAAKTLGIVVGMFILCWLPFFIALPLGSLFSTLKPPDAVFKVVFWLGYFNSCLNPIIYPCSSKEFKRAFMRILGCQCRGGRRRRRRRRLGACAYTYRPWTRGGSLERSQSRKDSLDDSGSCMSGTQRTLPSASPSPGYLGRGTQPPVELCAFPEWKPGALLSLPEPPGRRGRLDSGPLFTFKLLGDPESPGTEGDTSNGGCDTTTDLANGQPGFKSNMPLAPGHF
T2 sequence (P23944 whole entry): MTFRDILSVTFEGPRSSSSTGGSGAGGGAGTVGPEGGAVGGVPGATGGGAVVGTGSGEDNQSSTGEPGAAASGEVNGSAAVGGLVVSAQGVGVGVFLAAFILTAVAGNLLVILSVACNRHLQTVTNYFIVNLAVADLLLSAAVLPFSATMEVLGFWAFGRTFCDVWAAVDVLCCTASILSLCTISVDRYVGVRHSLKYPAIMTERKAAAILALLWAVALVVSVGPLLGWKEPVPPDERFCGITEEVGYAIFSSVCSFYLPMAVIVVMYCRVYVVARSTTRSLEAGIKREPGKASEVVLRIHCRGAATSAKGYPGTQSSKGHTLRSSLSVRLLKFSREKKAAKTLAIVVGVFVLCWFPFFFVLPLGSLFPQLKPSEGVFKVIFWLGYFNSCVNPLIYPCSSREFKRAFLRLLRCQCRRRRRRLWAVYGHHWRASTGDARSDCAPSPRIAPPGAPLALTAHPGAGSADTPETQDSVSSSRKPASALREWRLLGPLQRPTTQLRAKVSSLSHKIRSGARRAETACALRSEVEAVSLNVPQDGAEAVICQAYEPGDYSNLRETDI
T2 sequence (P43140 whole entry): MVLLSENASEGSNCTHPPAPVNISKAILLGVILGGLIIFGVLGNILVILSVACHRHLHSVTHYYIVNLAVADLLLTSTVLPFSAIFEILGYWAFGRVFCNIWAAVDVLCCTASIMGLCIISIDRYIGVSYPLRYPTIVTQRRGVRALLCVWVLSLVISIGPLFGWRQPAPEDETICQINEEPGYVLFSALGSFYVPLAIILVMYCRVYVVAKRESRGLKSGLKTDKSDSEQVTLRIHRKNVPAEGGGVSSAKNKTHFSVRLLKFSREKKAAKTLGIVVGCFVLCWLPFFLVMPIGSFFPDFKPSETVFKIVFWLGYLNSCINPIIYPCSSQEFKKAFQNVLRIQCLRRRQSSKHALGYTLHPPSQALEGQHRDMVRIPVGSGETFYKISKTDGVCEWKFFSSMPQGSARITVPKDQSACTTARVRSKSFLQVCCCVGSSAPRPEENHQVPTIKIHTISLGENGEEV

Mus musculus [11] = assay: Blockade of apomorphine-induced climbing in mice when administered perorally; type: functional
Outline: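 Male mice habituated 30 min in individual cages, then dosed orally (distilled H2O or 0.5% Methocel suspension, 10 mL/kg) or vehicle. Apomorphine 1.5 mg/kg sc given 30 min later. Climbing scored at 10, 20, 30 min post-apomorphine. At least five animals per dose, maximum 100 mg/kg.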

Rattus norvegicus [12] = assay: Spontaneous discharge activity of individual dopaminergic neurons in the ventral tegmentum neurons (A10 DA cells) when administered intravenously at a dose of 0.1-6.3 mg/kg in anesthetized male Sprague-Dawley rats; (excitatory); type: functional; details: A10DA, iv
[13] = target: T3, Adrenergic receptor alpha-2 (Rattus norvegicus, UniProt P22086+P19328+P22909); assay: Ability to bind at alpha-2 adrenergic receptor by displacing [3H]clonidine; type: protein assay
T3 sequence (P22086 whole entry): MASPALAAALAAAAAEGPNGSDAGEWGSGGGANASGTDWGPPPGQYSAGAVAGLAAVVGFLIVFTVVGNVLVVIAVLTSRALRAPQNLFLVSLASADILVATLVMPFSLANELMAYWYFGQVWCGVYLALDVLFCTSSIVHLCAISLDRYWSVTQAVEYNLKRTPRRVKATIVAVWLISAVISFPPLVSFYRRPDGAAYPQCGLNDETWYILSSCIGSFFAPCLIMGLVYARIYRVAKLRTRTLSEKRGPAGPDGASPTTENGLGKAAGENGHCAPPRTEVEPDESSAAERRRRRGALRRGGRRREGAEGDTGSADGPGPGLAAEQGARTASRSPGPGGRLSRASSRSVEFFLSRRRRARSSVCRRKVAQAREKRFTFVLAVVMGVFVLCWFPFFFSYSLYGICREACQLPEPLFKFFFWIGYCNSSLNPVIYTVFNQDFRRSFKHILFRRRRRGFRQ
T3 sequence (P19328 whole entry): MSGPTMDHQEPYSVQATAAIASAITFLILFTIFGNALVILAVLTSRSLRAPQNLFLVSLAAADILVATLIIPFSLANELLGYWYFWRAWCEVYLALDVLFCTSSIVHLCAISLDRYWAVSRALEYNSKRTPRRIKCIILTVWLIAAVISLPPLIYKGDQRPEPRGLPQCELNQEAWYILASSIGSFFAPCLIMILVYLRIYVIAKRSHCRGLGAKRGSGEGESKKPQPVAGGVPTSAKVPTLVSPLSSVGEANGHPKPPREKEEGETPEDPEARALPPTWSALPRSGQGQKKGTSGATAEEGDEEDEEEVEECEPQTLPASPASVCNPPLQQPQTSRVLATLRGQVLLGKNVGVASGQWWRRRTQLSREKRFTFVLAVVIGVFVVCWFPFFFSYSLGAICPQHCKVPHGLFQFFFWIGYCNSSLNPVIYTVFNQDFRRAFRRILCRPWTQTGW
T3 sequence (P22909 whole entry): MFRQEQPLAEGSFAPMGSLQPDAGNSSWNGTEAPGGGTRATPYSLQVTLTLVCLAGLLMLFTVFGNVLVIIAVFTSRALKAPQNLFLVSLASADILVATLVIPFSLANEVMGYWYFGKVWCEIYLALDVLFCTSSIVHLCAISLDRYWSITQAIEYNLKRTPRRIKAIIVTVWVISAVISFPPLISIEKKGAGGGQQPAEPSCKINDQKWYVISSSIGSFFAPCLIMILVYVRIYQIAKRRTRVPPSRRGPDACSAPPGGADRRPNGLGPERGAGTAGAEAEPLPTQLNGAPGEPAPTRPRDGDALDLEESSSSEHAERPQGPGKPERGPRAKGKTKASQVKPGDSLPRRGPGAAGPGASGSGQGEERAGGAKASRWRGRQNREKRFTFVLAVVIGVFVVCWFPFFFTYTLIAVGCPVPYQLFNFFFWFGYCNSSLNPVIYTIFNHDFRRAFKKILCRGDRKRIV

Rattus norvegicus [14] = assay: Approximate effective dose (AED) in inhibition of spontaneous motor activity when administered perorally; type: functional
Outline: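 Three groups of five animals, each group at a different dose. Mean log activity count per group compared with vehicle controls, and the difference plotted against log dose. AED taken at the dose giving a 0.3 log-unit (about 2-fold) difference from control.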

[15] = target: T1, Serotonin 1 (5-HT1) receptor; assay: Ability to bind at serotonin 5-hydroxytryptamine 1 receptor of rat hippocampus by displacing [3H]5-HT; type: tissue-based
Rattus norvegicus [16] = assay: Reversal of trifluoperazine-induced catalepsy in rats when administered perorally; Inactive, maximum dose examined was 20 mg/Kg; type: functional, organism-based
Mus musculus [17] = assay: Blockade of apomorphine-induced climbing in mice when administered perorally
Rattus norvegicus [18] = assay: Induction of catalepsy in rats when administered perorally; type: functional; details: po

Row | Compound | ED25 (Rattus norvegicus [1]) [mg/kg] | MED50 (Rattus norvegicus [2]) [mg/kg] | IC50 [3] [nM] | IC50 [4] [nM] | ED50 (Rattus norvegicus [5]) [mg/kg] | ED25 (Rattus norvegicus [6]) [mg/kg] | ED50 (Rattus norvegicus [7]) [mg/kg] | ED50 (Rattus norvegicus [8]) [mg/kg] | IC50 (D(2) dopamine receptor) [nM] | ED50 (Rattus norvegicus [9]) | IC50 [10] [nM] | MED50 (Mus musculus [11]) [mg/kg] | ED25 (Rattus norvegicus [12]) [mg/kg] | IC50 [13] [nM] | AED (Rattus norvegicus [14]) [mg/kg] | IC50 [15] [nM] | ED50 (Rattus norvegicus [16]) | MED50 (Mus musculus [17]) [mg/kg] | ED50 (Rattus norvegicus [18]) [mg/kg]
1 | CC1(C)CC(=O)N(CCCCN2CCN(c3nccc4sccc34)CC2)C(=O)C1.Cl | 0.06 | 50 | 5.7 | 3 | 6 | 0.086 | 39.7 | 0.042 | 115 | inactive | 18.8 | 10 | 0.05 |  |  |  |  |  | 
2 | Cl.c1cc2sccc2c(N2CCNCC2)n1 |  |  | 71.3 | 141 | 28.6 |  |  |  | > 1000 |  | 139 |  |  | 113 | 20.9 |  |  |  | 
3 | Cl.c1cc2occc2c(N2CCNCC2)n1 |  |  |  | 377 | 7.3 |  |  |  | > 1000 |  | 426 |  |  | 144 | 10.7 | 150 |  |  | 
4 | CN1CCN(C2=Nc3cc(Cl)ccc3Nc3ccccc32)CC1 [CLOZAPINE] |  | 50 |  |  |  |  |  |  |  |  |  |  |  |  |  |  | inactive | 10 | > 200
